Measured values as given in ChEMBL document CHEMBL4725336, “Anti-cancer potential of (1,2-dihydronaphtho[2,1-b]furan-2-yl)methanone derivatives” (Bioorg Med Chem Lett, 2020).
Calls of active or inactive are those of the source. The rule behind the calls is not given here.

Tests used:
MDA-MB-468 [1] = test: Induction of mitochondrial membrane potential loss in human MDA-MB-468 cells by JC-1 staining based analysis; format: functional, cell-based; conditions: dose microM 10-30
How it was run: (§1)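 Cells were given 10, 20 and 30 μM and stained with JC-1. Mitochondrial membrane potential change was read as the shift from red to green fluorescence, i.e. the red/green ratio, across concentration and time.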

MDA-MB-468 [2] = test: Antiproliferative activity against human MDA-MB-468 cells assessed as inhibition of cell proliferation by MTT assay; format: functional; conditions: read-out: LD50 (the source's name)
How it was run: (§2)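 MTT proliferation assay; cells exposed to compounds across 0-50 μM; LD50 derived from dose-dependent survival. Triple-negative MDA-MB-468, MDA-MB-231 and 4T1, ER+/PR+ MCF-7, and non-cancerous lung fibroblast WI-38 tested.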

MCF7 [3] = test: Antiproliferative activity against human MCF7 cells assessed as inhibition of cell proliferation by MTT assay; format: functional; conditions: read-out: LD50 (the source's name); how it was run: as §2
[4] = Cytotoxicity against human WI-38 cells assessed as inhibition of cell proliferation by MTT assay; format: cell-based; conditions: read-out: LD50 (the source's name); how it was run: as §2
[5] = Selectivity index, ratio of LD50 for human WI-38 cells to LD50 for human MDA-MB-468 cells assessed as inhibition of cell proliferation by MTT assay; format: toxicity; conditions: WI-38 cells and MDA-MB-468 cells, read-out: Selectivity Index
How it was run: (§3)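 MTT proliferation assay on cells treated with 0–50 μM. LD50 was derived for each cell line, and the selectivity index was calculated as WI-38 LD50 divided by cancer-cell LD50.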

[6] = Selectivity index, ratio of LD50 for human WI-38 cells to LD50 for human MCF7 cells assessed as inhibition of cell proliferation by MTT assay; format: toxicity; conditions: WI-38 cells and MCF7 cells, read-out: Selectivity Index; how it was run: as §3
4T1 = test: Antiproliferative activity against mouse 4T1 cells assessed as inhibition of cell proliferation by MTT assay; format: functional; conditions: read-out: LD50 (the source's name); how it was run: as §2
[7] = Selectivity index, ratio of LD50 for human WI-38 cells to LD50 for mouse 4T1 cells assessed as inhibition of cell proliferation by MTT assay
How it was run: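 Selectivity index computed as MTT-derived LD50 in non-cancerous WI-38 lung fibroblasts divided by LD50 in the cancer line (cells exposed to 0-50 μM).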

MDA-MB-231 = test: Antiproliferative activity against human MDA-MB-231 cells assessed as inhibition of cell proliferation by MTT assay; format: functional; conditions: read-out: LD50 (the source's name); how it was run: as §2
[8] = Selectivity index, ratio of LD50 for human WI-38 cells to LD50 for human MDA-MB-231 cells assessed as inhibition of cell proliferation by MTT assay; format: toxicity; conditions: WI-38 cells and MDA-MB-231 cells, read-out: Selectivity Index
MDA-MB-468 [9] = test: Induction of apoptosis in human MDA-MB-468 cells at 30 uM measured after 24 hrs by annexinV-FITC/propidium iodide staining based flow cytometry analysis relative to control; format: functional
How it was run: (§4)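 Cells were treated with 0, 10, 20 and 30 μM for 24 h, then stained with Annexin V-FITC/PI. Apoptotic cells were quantified by flow cytometry from dot plots against untreated cells.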

MDA-MB-468 [10] = test: Induction of apoptosis in human MDA-MB-468 cells measured after 24 hrs by annexinV-FITC/propidium iodide staining based flow cytometry analysis; format: functional, cell-based; conditions: dose microM 10-30, time 24.0 hrs; how it was run: as §4
MCF7 [11] = test: Induction of apoptosis in human MCF7 cells measured after 24 hrs by annexinV-FITC/propidium iodide staining based flow cytometry analysis; format: functional, cell-based; conditions: dose microM 10-30, time 24.0 hrs; how it was run: as §4
MCF7 [12] = test: Induction of apoptosis in human MCF7 cells at 30 uM measured after 24 hrs by annexinV-FITC/propidium iodide staining based flow cytometry analysis relative to control; format: functional; how it was run: as §4
WI-38 [13] = test: Induction of apoptosis in human WI-38 cells at 10 to 30 uM measured after 24 hrs by annexinV-FITC/propidium iodide staining based flow cytometry analysis; format: cell-based; conditions: wi-38, 24 h, dose 10-30 µM; how it was run: as §4
MDA-MB-468 [14] = test: Induction of ROS generation in human MDA-MB-468 cells assessed as increase in fluorescence intensity after 12 hrs by DCFDA staining based microscopy analysis; format: functional, cell-based; conditions: dose microM 10-30, time 12.0 hrs
How it was run: (§5)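 Cells were exposed to 0, 10, 20 or 30 μM for 12 h, then stained with DCFDA (100 μM) for 30 min. Green fluorescence was imaged by microscopy and intensity was also read spectrophotometrically. Data are the mean of three experiments ±SD.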

MCF7 [15] = test: Induction of ROS generation in human MCF7 cells assessed as increase in fluorescence intensity after 12 hrs by DCFDA staining based microscopy analysis; format: functional, cell-based; conditions: dose microM 10-30, time 12.0 hrs; how it was run: as §5
MDA-MB-468 [16] = test: Induction of ROS generation in human MDA-MB-468 cells assessed as increase in fluorescence intensity at 10 to 30 uM after 12 hrs in presence of ROS scavenger NAC by DCFDA staining based microscopy analysis; format: functional, cell-based; conditions: dose microM 10-30, time 12.0 hrs
How it was run: (§6)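 Cells were pre-treated with 10 mM N-acetyl cysteine (ROS scavenger), then given 10, 20 or 30 μM for 12 h. They were stained with 100 μM DCFDA for 30 min and read by fluorescence microscopy and spectrophotometric intensity. Three experiments, mean ±SD.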

MCF7 [17] = test: Induction of ROS generation in human MCF7 cells assessed as increase in fluorescence intensity at 10 to 30 uM after 12 hrs in presence of ROS scavenger NAC by DCFDA staining based microscopy analysis; format: functional, cell-based; conditions: dose microM 10-30, time 12.0 hrs; how it was run: as §6
WI-38 [18] = test: Induction of ROS generation in human WI-38 cells assessed as increase in fluorescence intensity at 10 to 30 uM after 12 hrs by DCFDA staining based microscopy analysis; format: cell-based; conditions: wi-38, 12 h, dose 10-30 µM; how it was run: as §5
MDA-MB-468 [19] = test: Induction of mitochondrial membrane potential loss in human MDA-MB-468 cells at 10 to 30 uM by JC-1 staining based analysis; format: functional, cell-based; conditions: dose microM 10-30, TDE = time-dependent effect; how it was run: as §1
MCF7 [20] = test: Induction of mitochondrial membrane potential loss in human MCF7 cells at 10 to 30 uM by JC-1 staining based analysis; format: functional, cell-based; conditions: dose microM 10-30, TDE = time-dependent effect; how it was run: as §1
MCF7 [21] = test: Induction of mitochondrial membrane potential loss in human MCF7 cells by JC-1 staining based analysis; format: functional, cell-based; conditions: dose microM 10-30; how it was run: as §1
WI-38 [22] = test: Induction of mitochondrial membrane potential loss in human WI-38 cells at 10 to 30 uM by JC-1 staining based analysis; format: cell-based; conditions: wi-38, 30 µM, dose 10-30 µM; how it was run: as §1
MDA-MB-468 [23] = test: Induction of apoptosis in human MDA-MB-468 cells assessed as increase in p53 expression at 10 to 30 uM by Western blot analysis; format: functional, cell-based; conditions: dose microM 10-30
How it was run: (§7)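 MDA-MB-468 cells were treated with 10, 20 and 30 μM. Bcl2, Bax, cleaved caspase-3, p53 and pBad were probed by Western blot, and band expression was quantified.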

MDA-MB-468 [24] = test: Induction of mitochondrial ROS production in human MDA-MB-468 cells at 10 to 30 uM by MitoSox red dye based spectrofluorimetric analysis; format: functional, cell-based; conditions: dose microM 10-30
How it was run: (§8)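 Cells were treated at 10, 20 and 30 μM and stained with MitoSOX Red. Red fluorescence from oxidized product was imaged and its intensity measured spectroscopically. Mean of three experiments ±SD.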

MCF7 [25] = test: Induction of mitochondrial ROS production in human MCF7 cells at 10 to 30 uM by MitoSox red dye based spectrofluorimetric analysis; format: functional, cell-based; conditions: dose microM 10-30; how it was run: as §8
MDA-MB-468 [26] = test: Induction of DNA damage in human MDA-MB-468 cells assessed as tail length at 20 uM measured after 24 hrs by comet assay; format: functional
How it was run: (§9)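 Cells given 0, 10, 20 and 30 μM; DNA strand breaks were assessed by single-cell gel electrophoresis (comet assay). Fragmented DNA migrates toward the anode, and tail length was measured against untreated cells.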

MDA-MB-468 [27] = test: Induction of DNA damage in human MDA-MB-468 cells assessed as tail length at 30 uM measured after 24 hrs by comet assay; format: functional; how it was run: as §9
MDA-MB-468 [28] = test: Induction of apoptosis in human MDA-MB-468 cells assessed as increase in BAX/Bcl2 expression ratio at 10 to 30 uM by Western blot analysis; format: functional, cell-based; conditions: dose microM 10-30; how it was run: as §7
MDA-MB-468 [29] = test: Induction of apoptosis in human MDA-MB-468 cells assessed as decrease in Bcl2 expression at 10 to 30 uM by Western blot analysis; format: functional, cell-based; conditions: dose microM 10-30; how it was run: as §7
MDA-MB-468 [30] = test: Induction of apoptosis in human MDA-MB-468 cells assessed as decrease in pBad expression at 10 to 30 uM by Western blot analysis; format: functional, cell-based; conditions: dose microM 10-30; how it was run: as §7
MDA-MB-468 [31] = test: Induction of apoptosis in human MDA-MB-468 cells assessed as activation of caspase-3 cleavage at 10 to 30 uM by Western blot analysis; format: functional, cell-based; conditions: dose microM 10-30; how it was run: as §7
MDA-MB-468 [32] = test: Induction of apoptosis in human MDA-MB-468 cells assessed as increase in cleaved caspase-3 expression at 10 to 30 uM in presence of pan-caspase inhibitor z-VAD-FMK by Western blot analysis; format: functional, cell-based; conditions: dose microM 10-30
How it was run: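 MDA-MB-468 cells were exposed to the caspase inhibitor Z-VAD-FMK, then treated with 10, 20 or 30 μM. Cleaved caspase-3 was detected by Western blot and quantified.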

WI-38 [33] = test: Induction of apoptosis in human WI-38 cells assessed as increase in cleaved caspase-3 expression at 10 to 30 uM by Western blot analysis; format: cell-based; conditions: wi-38, 30 µM, dose 10-30 µM

## Cc1ccc(C(=O)[C@@H]2Cc3c(ccc4ccccc34)O2)cc1
MDA-MB-468 [1]
  Activity: Dose-dependent effect
MDA-MB-468 [2]
  CC50: 15 µM
MCF7 [3]
  CC50: 17 µM
[4]
  CC50: 58 µM
[5]
  selectivity ratio: 3.87
[6]
  selectivity ratio: 3.41
4T1
  CC50: 21 µM
[7]
  Selectivity Index: 2.76
MDA-MB-231
  CC50: 19 µM
[8]
  selectivity ratio: 3.05
MDA-MB-468 [9]
  Activity: 69%
MDA-MB-468 [10]
  Activity: Dose-dependent effect
MCF7 [11]
  Activity: Dose-dependent effect
MCF7 [12]
  Activity: 61%
WI-38 [13]
  Activity: Non-Toxic
MDA-MB-468 [14]
  Activity: Dose-dependent effect
MCF7 [15]
  Activity: Dose-dependent effect
MDA-MB-468 [16]
  Activity: inactive
MCF7 [17]
  Activity: inactive
WI-38 [18]
  Activity: Non-Toxic
MDA-MB-468 [19]
  Activity: Tde
MCF7 [20]
  Activity: Tde
MCF7 [21]
  Activity: Dose-dependent effect
WI-38 [22]
  Activity: Non-Toxic
MDA-MB-468 [23]
  Activity: Active
MDA-MB-468 [24]
  Activity: Active
MCF7 [25]
  Activity: Active
MDA-MB-468 [26]
  Activity: 32 µm
MDA-MB-468 [27]
  Activity: 63 µm
MDA-MB-468 [28]
  Activity: Active
MDA-MB-468 [29]
  Activity: Active
MDA-MB-468 [30]
  Activity: Active
MDA-MB-468 [31]
  Activity: Active
MDA-MB-468 [32]
  Activity: inactive
WI-38 [33]
  Activity: Non-Toxic
